Laboratory results: ChEMBL document CHEMBL4014310, “Selective IKur Inhibitors for the Potential Treatment of Atrial Fibrillation: Optimization of the Phenyl Quinazoline Series Leading to Clinical Candidate 5-[5-Phenyl-4-(pyridin-2-ylmethylamino)quinazolin-2-yl]pyridine-3-sulfonamide” (J Med Chem, 2017)

Columns and labels:
[1] = Ratio of drug level in Sprague-Dawley rat brain to plasma at 3 mg/kg, iv administered as 10 mins infusion by LC-MS/MS analysis; assay type: ADME, organism-based; conditions: brain and plasma, read-out: BPR
[2] = biological target: T1, hERG (KCNH2) (Homo sapiens, UniProt Q12809); assay: Inhibition of human ERG expressed in HEK293 cells at 10 uM by patch clamp method relative to control; assay type: cell-based; conditions: HEK293 cells expressing human ERG
T1 sequence (Q12809 whole entry): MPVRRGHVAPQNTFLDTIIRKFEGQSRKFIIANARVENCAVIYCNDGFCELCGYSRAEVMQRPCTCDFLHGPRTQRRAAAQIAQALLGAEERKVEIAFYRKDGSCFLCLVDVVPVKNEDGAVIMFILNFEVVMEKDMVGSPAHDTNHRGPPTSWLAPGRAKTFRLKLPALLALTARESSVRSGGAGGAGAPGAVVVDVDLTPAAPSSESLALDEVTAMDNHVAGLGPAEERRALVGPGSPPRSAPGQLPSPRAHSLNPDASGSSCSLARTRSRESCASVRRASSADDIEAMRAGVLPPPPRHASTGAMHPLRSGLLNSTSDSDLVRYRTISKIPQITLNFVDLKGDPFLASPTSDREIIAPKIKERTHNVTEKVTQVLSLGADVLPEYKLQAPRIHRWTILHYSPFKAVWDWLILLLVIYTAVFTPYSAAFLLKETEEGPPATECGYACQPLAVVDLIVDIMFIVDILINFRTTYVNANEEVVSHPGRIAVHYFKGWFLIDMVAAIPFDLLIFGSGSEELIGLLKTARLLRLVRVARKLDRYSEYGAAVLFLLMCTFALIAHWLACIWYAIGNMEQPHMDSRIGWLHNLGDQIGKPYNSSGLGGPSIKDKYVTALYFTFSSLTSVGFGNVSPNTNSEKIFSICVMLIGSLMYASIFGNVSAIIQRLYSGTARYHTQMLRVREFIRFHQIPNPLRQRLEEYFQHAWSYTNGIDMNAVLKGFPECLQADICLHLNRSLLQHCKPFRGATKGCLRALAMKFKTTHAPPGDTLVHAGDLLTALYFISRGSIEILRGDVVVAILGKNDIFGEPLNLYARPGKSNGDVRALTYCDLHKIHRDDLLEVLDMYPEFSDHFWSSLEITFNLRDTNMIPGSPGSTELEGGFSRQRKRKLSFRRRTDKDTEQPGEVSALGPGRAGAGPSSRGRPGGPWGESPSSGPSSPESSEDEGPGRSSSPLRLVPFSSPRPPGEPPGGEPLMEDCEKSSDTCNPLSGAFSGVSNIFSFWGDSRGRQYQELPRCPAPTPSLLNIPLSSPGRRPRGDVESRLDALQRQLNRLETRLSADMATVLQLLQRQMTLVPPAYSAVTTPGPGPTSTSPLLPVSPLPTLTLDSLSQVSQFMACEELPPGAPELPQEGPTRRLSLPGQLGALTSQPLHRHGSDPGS

[3] = Protein binding in human plasma; assay type: ADME, cell-free; conditions: read-out: PPB
[4] = Protein binding in rat plasma; assay type: ADME, cell-free; conditions: read-out: PPB
[5] = biological target: T2, Potassium voltage-gated channel subfamily A member 5 (Homo sapiens, UniProt P22460); conditions: at 0.3 µM
T2 sequence (P22460 whole entry): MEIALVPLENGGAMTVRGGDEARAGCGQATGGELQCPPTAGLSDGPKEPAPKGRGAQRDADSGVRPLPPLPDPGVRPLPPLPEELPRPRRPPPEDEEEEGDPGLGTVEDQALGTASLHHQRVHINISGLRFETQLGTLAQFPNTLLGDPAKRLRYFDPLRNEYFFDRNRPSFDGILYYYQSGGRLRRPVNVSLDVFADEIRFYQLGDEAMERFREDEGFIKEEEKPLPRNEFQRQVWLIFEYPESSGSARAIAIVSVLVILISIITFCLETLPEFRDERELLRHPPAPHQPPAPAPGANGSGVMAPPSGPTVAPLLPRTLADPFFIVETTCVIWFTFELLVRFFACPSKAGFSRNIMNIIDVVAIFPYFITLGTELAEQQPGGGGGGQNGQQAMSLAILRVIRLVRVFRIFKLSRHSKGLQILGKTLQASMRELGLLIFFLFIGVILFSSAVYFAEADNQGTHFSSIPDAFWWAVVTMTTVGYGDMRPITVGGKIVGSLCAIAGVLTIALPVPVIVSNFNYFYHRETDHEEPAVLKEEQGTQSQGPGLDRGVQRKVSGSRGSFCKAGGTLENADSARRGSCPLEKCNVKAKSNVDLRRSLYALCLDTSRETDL

[6] = biological target: T3, Voltage-gated inwardly rectifying potassium channel KCNH2 (Homo sapiens, UniProt Q12809); assay: Inhibition of human ERG expressed in HEK293 cells by patch clamp method; assay type: cell-based
T3 sequence (Q12809 whole entry): as the sequence (Q12809 whole entry) above

[7] = Solubility of the compound in ethanol/propylene glycol/PEG-400; assay type: physicochemical
[8] = biological target: T2, Potassium voltage-gated channel subfamily A member 5; assay: Inhibition of recombinant human Kv1.5 expressed in mouse L929 cells by patch clamp assay; assay type: cell-based
In short: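 Whole-cell patch clamp of IKur current in mouse L-929 cells transfected with human KV1.5 and stably expressing the channel.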

[9] = Solubility of the compound in pH 1 to 8 solution using crystalline form; assay type: physicochemical
[10] = Prodrug conversion in monkey famotidine model assessed as 5-[5-phenyl-4-(pyridin-2-ylmethylamino)-quinazolin-2-yl]pyridine-3-sulfonamide formation in intestinal brush border; assay type: ADME, Macaca mulatta; conditions: rhesus monkey, in vivo
[11] = system: Plasma; assay: Drug uptake in monkey famotidine model plasma; assay type: ADME, cell-free, Macaca mulatta; conditions: rhesus monkey
[12] = Stability in human liver microsomes assessed as compound remaining in presence of NADPH after 10 mins; assay type: ADME, microsome; conditions: read-out: Stability
[13] = biological target: T3, Voltage-gated inwardly rectifying potassium channel KCNH2; assay: Inhibition of human ERG expressed in HEK293 cells by flux assay
[14] = biological target: T1, hERG (KCNH2); assay: Inhibition of human ERG expressed in HEK293 cells at 1 uM by patch clamp method relative to control; assay type: cell-based; conditions: HEK293 cells expressing human ERG

Row | SMILES | Kp at 10 min [1] | fraction unbound [3] | fraction unbound [4] | inhibition [5] | other results
1 | CS(=O)(=O)Nc1cncc(-c2nc(NCc3ccccn3)c3c(-c4ccccc4)cccc3n2)c1 | 0.07 | < 0.005 | < 0.005 | 87% | inhibition at 10 µM [2]: 94%
2 | NC(=O)Nc1ccc(-c2nc(NCc3ccccn3)c3c(-c4ccccc4)cccc3n2)cn1 | 1 | < 0.005 | < 0.005 | 79% | –
3 | Nc1ncc(-c2nc(NCc3ccccn3)c3c(-c4ccccc4)cccc3n2)cn1 | 3 | < 0.005 | < 0.005 | 95% | IC50 [6]: 80000 nM
4 | CC(=O)Nc1ccc(-c2nc(NCc3ccccn3)c3c(-c4ccccc4)cccc3n2)cn1 | 2 | < 0.005 | < 0.005 | 80% | –
5 | O=c1ccc(-c2nc(NCc3ccccn3)c3c(-c4ccccc4)cccc3n2)c[nH]1 | 1 | – | – | – | IC50 [6]: 500 nM
6 | NC(=O)Nc1cncc(-c2nc(NCc3ccccn3)c3c(-c4ccccc4)cccc3n2)c1 | 0.04 | < 0.005 | < 0.005 | 91% | solubility [7]: Insoluble
7 | CC(=O)Nc1cncc(-c2nc(NCc3ccccn3)c3c(-c4ccccc4)cccc3n2)c1 | 0.08 | < 0.005 | < 0.005 | – | IC50 [8]: 100 nM; IC50 [6]: 2000 nM
8 | O=P(O)(O)NS(=O)(=O)c1cncc(-c2nc(NCc3ccccn3)c3c(-c4ccccc4)cccc3n2)c1 | – | – | – | – | solubility [9]: Soluble; Drug metabolism [10]: Metabolite_Detected; Drug uptake [11]: Not Active
9 | NC(=O)c1ccc(-c2nc(NCc3ccccn3)c3c(-c4ccccc4)cccc3n2)cn1 | 3 | < 0.01 | < 0.01 | – | IC50 [8]: 100 nM; IC50 [6]: 4600 nM
10 | N#Cc1ncc(-c2nc(NCc3ccccn3)c3c(-c4ccccc4)cccc3n2)cn1 | 3 | – | – | 64% | –
11 | NS(=O)(=O)c1cccc(-c2nc(NCc3ccccn3)c3c(-c4ccccc4)cccc3n2)n1 | – | – | – | 87% | –
12 | c1ccc(-c2cccc3nc(-c4cncnc4)nc(NCc4ccccn4)c23)cc1 | 2.8 | – | – | – | –
13 | c1ccc(CNc2nc(-c3cncnc3)nc3cccc(-c4cccc(N5CCOCC5)c4)c23)nc1 | 0.3 | – | – | 50% | –
14 | COc1ncc(-c2nc(NCc3ccccn3)c3c(-c4ccccc4)cccc3n2)cn1 | 2.5 | – | – | – | –
15 | O=C(NCC(F)(F)F)c1ccc(-c2cccc3nc(-c4cncnc4)nc(NCc4ccccn4)c23)cc1 | 0.3 | < 0.005 | < 0.005 | 2% | IC50 [6]: 4900 nM
16 | O=S(=O)(c1cccc(Nc2nc(Cl)nc3cccc(-c4ccccc4)c23)c1)N1CCOCC1 | 3 | – | – | – | IC50 [8]: 210 nM
17 | NS(=O)(=O)c1ccc(CCNc2nc(Cl)nc3cccc(-c4ccccc4)c23)cc1 | 0.6 | – | – | 73% | remaining at 10 min [12]: 68%
18 | NS(=O)(=O)Nc1cncc(-c2nc(NCc3ccccn3)c3c(-c4ccccc4)cccc3n2)c1 | 0.04 | < 0.005 | < 0.005 | 99% | IC50 [6]: 800 nM; solubility [7]: Insoluble
19 | NC(=O)c1ccc(-c2cccc3nc(-c4cncnc4)nc(NCc4ccccn4)c23)cc1 | 0.2 | < 0.01 | < 0.01 | – | IC50 [6]: 1300 nM
20 | NS(=O)(=O)c1ccc(CCNc2nc(-c3cncnc3)nc3cccc(-c4ccccc4)c23)cc1 | – | – | – | 15% | IC50 [13]: 5600 nM
21 | O=S(=O)(c1cccc(Nc2nc(-c3cncnc3)nc3cccc(-c4ccccc4)c23)c1)N1CCOCC1 | 2.4 | < 0.005 | < 0.005 | – | IC50 [8]: 80 nM
22 | NS(=O)(=O)c1ccncc1-c1nc(NCc2ccccn2)c2c(-c3ccccc3)cccc2n1 | – | – | – | 48% | –
23 | NS(=O)(=O)c1ccc(-c2nc(NCc3ccccn3)c3c(-c4ccccc4)cccc3n2)cn1 | 0.4 | < 0.005 | < 0.005 | 92% | –
24 | CN(C)c1ccc(-c2cccc3nc(-c4cncnc4)nc(NCc4ccccn4)c23)cc1 | – | – | – | – | IC50 [8]: 330 nM; IC50 [13]: > 80000 nM; remaining at 10 min [12]: < 3%
25 | NC(=O)c1cncc(-c2nc(NCc3ccccn3)c3c(-c4ccccc4)cccc3n2)c1 | 0.3 | < 0.005 | < 0.005 | 89% | inhibition at 1 µM [14]: 26%
